Assay results: ChEMBL document CHEMBL1144399, “Peptoid-peptide hybrids as potent novel melanocortin receptor ligands” (J Med Chem, 2005)
Where a SMILES comes first, the peptide text is derived from it. [ ]: non-standard residue; d: D form. Gly(N(CH2)2(3-indolyl)) = O=C(O)CNCCc1c[nH]c2ccccc12; Gly(N-(CH2)3-guanidino) = N=C(N)NCCCNCC(=O)O; Nle = CCCC[C@H](N)C(=O)O; Nphe = O=C(O)CNCc1ccccc1; NBuGly = CCCCNCC(=O)O; Nlys = NCCCCNCC(=O)O

What was measured:
Assay type in all cases: cell-based, HEK293
Melanocortin receptor 3 [1] = target: T1, Melanocortin receptor 3 (Homo sapiens, UniProt P41968); test: Effective concentration against human melanocortin receptor-3 expressed in 293 HEK cells
Procedure, shortened: (§1)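 LacZ reporter-gene activation assay in HEK293 cells expressing human MC3, human MC4 or mouse MC5 receptor. Dose-response curves run up to 30 µM. EC50 reported as -log(EC50) (M) with 95% confidence ranges. Incomplete or absent curves at 30 µM were not assigned values.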

Melanocortin receptor 4 [2] = target: T2, Melanocortin receptor 4 (Homo sapiens, UniProt P32245); test: Effective concentration against human melanocortin receptor-4 expressed in 293 HEK cells; procedure, shortened: as §1
Melanocortin receptor 5 [3] = target: T3, Melanocortin receptor 5 (Mus musculus, UniProt P41149); test: Effective concentration against mouse melanocortin receptor-5 expressed in 293 HEK cells; procedure, shortened: as §1
Melanocortin receptor 3 [4] = target: T1, Melanocortin receptor 3; test: Displacement of [125I]NDP-MSH from human melanocortin receptor-3 expressed in 293 HEK cells
Procedure, shortened: (§2)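 Radioligand competition with [125I]-NDP-MSH on HEK293 cells expressing human MC3, human MC4 or mouse MC5 receptor. Ligands up to 30 µM. IC50 reported as -log(IC50) (M) with 95% confidence ranges. Ligands without activation activity were tested only at a single 30 µM concentration.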

Melanocortin receptor 4 [5] = target: T2, Melanocortin receptor 4; test: Displacement of [125I]NDP-MSH from human melanocortin receptor-4 expressed in 293 HEK cells; procedure, shortened: as §2
Melanocortin receptor 5 [6] = target: T3, Melanocortin receptor 5; test: Displacement of [125I]NDP-MSH from mouse melanocortin receptor-5 expressed in 293 HEK cells; procedure, shortened: as §2

T3 sequence (P41149 whole entry): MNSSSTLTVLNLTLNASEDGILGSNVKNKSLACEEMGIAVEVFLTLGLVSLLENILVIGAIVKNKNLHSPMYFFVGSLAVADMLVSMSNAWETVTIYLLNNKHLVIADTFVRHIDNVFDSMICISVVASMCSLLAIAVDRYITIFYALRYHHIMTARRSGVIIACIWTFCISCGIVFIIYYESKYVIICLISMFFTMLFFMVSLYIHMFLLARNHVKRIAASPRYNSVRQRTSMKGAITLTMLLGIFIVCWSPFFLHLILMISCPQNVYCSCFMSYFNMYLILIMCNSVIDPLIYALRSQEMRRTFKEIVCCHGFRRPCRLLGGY
T1 sequence (P41968 whole entry): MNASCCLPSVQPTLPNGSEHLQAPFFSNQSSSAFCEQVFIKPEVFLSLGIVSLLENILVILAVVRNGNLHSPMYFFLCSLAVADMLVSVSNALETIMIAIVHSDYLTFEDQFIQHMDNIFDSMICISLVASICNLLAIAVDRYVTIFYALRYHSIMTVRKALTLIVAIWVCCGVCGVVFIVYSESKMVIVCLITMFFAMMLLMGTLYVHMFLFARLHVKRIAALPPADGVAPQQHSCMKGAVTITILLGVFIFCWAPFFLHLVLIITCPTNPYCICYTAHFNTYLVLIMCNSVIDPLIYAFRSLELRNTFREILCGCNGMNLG
T2 sequence (P32245 whole entry): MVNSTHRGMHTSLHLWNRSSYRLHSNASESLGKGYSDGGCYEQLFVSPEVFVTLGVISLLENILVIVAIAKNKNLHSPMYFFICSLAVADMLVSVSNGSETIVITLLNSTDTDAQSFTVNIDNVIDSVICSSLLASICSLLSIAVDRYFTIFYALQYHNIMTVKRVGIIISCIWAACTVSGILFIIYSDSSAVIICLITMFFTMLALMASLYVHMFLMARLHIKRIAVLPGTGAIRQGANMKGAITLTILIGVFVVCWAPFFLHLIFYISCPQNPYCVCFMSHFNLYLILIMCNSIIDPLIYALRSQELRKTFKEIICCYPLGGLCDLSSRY

Compound | EC50 (Melanocortin receptor 3 [1]) [nM] | EC50 (Melanocortin receptor 4 [2]) [nM] | EC50 (Melanocortin receptor 5 [3]) [nM] | IC50 (Melanocortin receptor 3 [4]) [nM] | IC50 (Melanocortin receptor 4 [5]) [nM] | IC50 (Melanocortin receptor 5 [6]) [nM]
CCCCN(CC(=O)NCC(=O)N(CCCCN)CC(=O)N[C@H](Cc1ccccc1)C(=O)N[C@@H](CCCNC(=N)N)C(=O)N[C@@H](Cc1c[nH]c2ccccc12)C(=O)NCC(N)=O)C(C)=O | 2000 | 63.1 | 7940 | 1260 | 63.1 | 794
CCCCN(CC(=O)NCC(=O)N[C@@H](CCCCN)C(=O)N[C@H](Cc1ccccc1)C(=O)N(CCCN=C(N)N)CC(=O)N(CCc1c[nH]c2ccccc12)CC(=O)NCC(N)=O)C(C)=O | 158 | 100 | 316 | 3160 | 251 | 1260
CCCCN(CC(=O)NCC(=O)N[C@@H](CCCCN)C(=O)N[C@H](Cc1ccccc1)C(=O)N[C@@H](CCCNC(=N)N)C(=O)N(CC(=O)NCC(N)=O)Cc1c[nH]c2ccccc12)C(C)=O | 794 | 631 | 3980 | 1260 | 794 | 1580
CCCCN(CC(=O)NCC(=O)N(CCCCN)CC(=O)N[C@H](Cc1ccccc1)C(=O)N[C@@H](CCCNC(=N)N)C(=O)N(CC(=O)NCC(N)=O)Cc1c[nH]c2ccccc12)C(C)=O |  | 3980 |  | 2000 | 794 | 2000
CCCC[C@H](NC(C)=O)C(=O)NCC(=O)N[C@@H](CCCCN)C(=O)N[C@H](Cc1ccccc1)C(=O)N(CCCNC(=N)N)CC(=O)N(CCc1c[nH]c2ccccc12)CC(=O)NCC(N)=O | 158 | 79.4 | 15.8 | 2000 | 79.4 | 1000
CCCCN(CC(=O)NCC(=O)N(CCCCN)CC(=O)N[C@H](Cc1ccccc1)C(=O)N(CCCN=C(N)N)CC(=O)N(CCc1c[nH]c2ccccc12)CC(=O)NCC(N)=O)C(C)=O | 6310 | 794 |  | 3980 | 1000 | 2000
CCCC[C@H](NC(C)=O)C(=O)NCC(=O)N(CCCCN)CC(=O)N[C@H](Cc1ccccc1)C(=O)N[C@@H](CCCNC(=N)N)C(=O)N(CCc1c[nH]c2ccccc12)CC(=O)NCC(N)=O |  | 2000 |  |  |  | 
CCCC[C@H](NC(C)=O)C(=O)NCC(=O)N(CCCCN)CC(=O)N[C@H](Cc1ccccc1)C(=O)N[C@@H](CCCN=C(N)N)C(=O)N(CC(=O)NCC(N)=O)Cc1c[nH]c2ccccc12 | 5010 | 1260 | 2000 | 794 | 158 | 631
CCCC[C@H](NC(C)=O)C(=O)NCC(=O)N[C@@H](CCCCN)C(=O)N[C@H](Cc1ccccc1)C(=O)N[C@@H](CCCN=C(N)N)C(=O)N(CC(=O)NCC(N)=O)Cc1c[nH]c2ccccc12 | 316 | 158 | 251 | 501 | 251 | 794
CCCCN(CC(=O)NCC(=O)N[C@@H](CCCCN)C(=O)N[C@H](Cc1ccccc1)C(=O)N(CCCN=C(N)N)CC(=O)N[C@@H](Cc1c[nH]c2ccccc12)C(=O)NCC(N)=O)C(C)=O | 5010 | 794 | 6310 |  |  | 
CCCC[C@H](NC(C)=O)C(=O)NCC(=O)N[C@@H](CCCCN)C(=O)N[C@H](Cc1ccccc1)C(=O)N(CCCCN=C(N)N)CC(=O)N[C@@H](Cc1c[nH]c2ccccc12)C(=O)NCC(N)=O |  | 251 | 63.1 | 3980 | 158 | 2000
CCCCN(CC(=O)NCC(=O)N[C@@H](CCCCN)C(=O)N[C@H](Cc1ccccc1)C(=O)N(CCCN=C(N)N)CC(=O)N(CC(=O)NCC(N)=O)Cc1c[nH]c2ccccc12)C(C)=O |  | 501 |  | 7940 | 794 | 3160
CCCCN(CC(=O)NCC(=O)N(CCCCN)CC(=O)N[C@H](Cc1ccccc1)C(=O)N[C@@H](CCCN=C(N)N)C(=O)N(CCc1c[nH]c2ccccc12)CC(=O)NCC(N)=O)C(C)=O |  | 6310 |  |  | 2000 | 6310
CCCCN(CC(=O)NCC(=O)N[C@@H](CCCCN)C(=O)N[C@H](Cc1ccccc1)C(=O)N[C@@H](CCCNC(=N)N)C(=O)N(CCc1c[nH]c2ccccc12)CC(=O)NCC(N)=O)C(C)=O | 3160 | 316 |  |  |  | 
CCCC[C@H](NC(C)=O)C(=O)NCC(=O)N[C@@H](CCCCN)C(=O)N[C@H](Cc1ccccc1)C(=O)N[C@@H](CCCNC(=N)N)C(=O)N[C@@H](Cc1c[nH]c2ccccc12)C(=O)NCC(N)=O | 7.94 | 0.501 | 31.6 | 200 | 2.51 | 
CCCC[C@H](NC(C)=O)C(=O)NCC(=O)N[C@@H](CCCCN)C(=O)N[C@H](Cc1ccccc1)C(=O)N(CCCNC(=N)N)CC(=O)N[C@@H](Cc1c[nH]c2ccccc12)C(=O)NCC(N)=O | 3980 | 631 | 251 | 5010 | 398 | 3160
CCCCN(CC(=O)NCC(=O)N(CCCCN)CC(=O)N[C@H](Cc1ccccc1)C(=O)N(CCCN=C(N)N)CC(=O)N(CC(=O)NCC(N)=O)Cc1c[nH]c2ccccc12)C(C)=O |  | 5010 |  |  | 3980 | 3980
CCCC[C@H](NC(C)=O)C(=O)NCC(=O)N[C@@H](CCCCN)C(=O)N[C@H](Cc1ccccc1)C(=O)N[C@@H](CCCN=C(N)N)C(=O)N(CCc1c[nH]c2ccccc12)CC(=O)NCC(N)=O | 2000 | 316 | 2000 | 7940 | 316 | 10000
CCCCN(CC(=O)NCC(=O)N[C@@H](CCCCN)C(=O)N[C@H](Cc1ccccc1)C(=O)N[C@@H](CCCN=C(N)N)C(=O)N[C@@H](Cc1c[nH]c2ccccc12)C(=O)NCC(N)=O)C(C)=O | 25.1 | 2.51 | 794 | 126 | 20 | 
CCCCN(CC(=O)NCC(=O)N[C@@H](CCCCN)C(=O)N(CC(=O)N[C@@H](CCCN=C(N)N)C(=O)N[C@@H](Cc1c[nH]c2ccccc12)C(=O)NCC(N)=O)Cc1ccccc1)C(C)=O (Ac-[NBuGly]GK[Nphe]RWG-NH2) |  | 2000 |  |  | 5010 | 5010
CCCCN(CC(=O)NCC(=O)N(CCCCN)CC(=O)N[C@@H](Cc1ccccc1)C(=O)N(CCCN=C(N)N)CC(=O)N[C@@H](Cc1c[nH]c2ccccc12)C(=O)NCC(N)=O)C(C)=O (Ac-[NBuGly]G[Nlys]F[Gly(N-(CH2)3-guanidino)]WG-NH2) |  | 3160 | 6310 |  | 5010 | 
CCCC[C@H](NC(C)=O)C(=O)NCC(=O)N[C@@H](CCCCN)C(=O)N(CC(=O)N[C@@H](CCCN=C(N)N)C(=O)N[C@@H](Cc1c[nH]c2ccccc12)C(=O)NCC(N)=O)Cc1ccccc1 (Ac-[Nle]GK[Nphe]RWG-NH2) |  | 1260 |  |  |  | 
CCCC[C@H](NC(C)=O)C(=O)NCC(=O)N[C@@H](CCCCN)C(=O)N(CC(=O)N(CCCN=C(N)N)CC(=O)N(CCc1c[nH]c2ccccc12)CC(=O)NCC(N)=O)Cc1ccccc1 (Ac-[Nle]GK[Nphe][Gly(N-(CH2)3-guanidino)][Gly(N(CH2)2(3-indolyl))]G-NH2) |  |  | 7940 |  |  | 
CCCC[C@H](NC(C)=O)C(=O)NCC(=O)N(CCCCN)CC(=O)N[C@@H](Cc1ccccc1)C(=O)N(CCCN=C(N)N)CC(=O)N[C@@H](Cc1c[nH]c2ccccc12)C(=O)NCC(N)=O (Ac-[Nle]G[Nlys]F[Gly(N-(CH2)3-guanidino)]WG-NH2) |  | 2000 | 501 |  |  | 
CCCC[C@H](NC(C)=O)C(=O)NCC(=O)N(CCCCN)CC(=O)N(CC(=O)N[C@@H](CCCN=C(N)N)C(=O)N[C@@H](Cc1c[nH]c2ccccc12)C(=O)NCC(N)=O)Cc1ccccc1 (Ac-[Nle]G[Nlys][Nphe]RWG-NH2) |  | 2000 |  |  |  | 
CCCC[C@H](NC(C)=O)C(=O)NCC(=O)N(CCCCN)CC(=O)NC(Cc1ccccc1)C(=O)N(CCCNC(=N)N)CC(=O)N(CC(=O)NCC(N)=O)Cc1c[nH]c2ccccc12 (single isomer, unassigned) | 6310 | 2000 | 3160 |  | 3160 | 3160
